Screening data from PubChem.
CHRM5 PAM = potentiates acetylcholine response at human M5 receptor; CHO-K1 hM5, Fluo-8 calcium, ACh EC20 PAM; 0% = ACh EC20, 100% = ACh EC100; P08912; actives 0.3% (n = 360,000); AID 624038; activation, % at 3 µM;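 active = activation above the run cutoff, the mean activation of all test compounds plus 3 SD, cut at about 18% in these data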
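Measured by: Fluo-8 calcium fluorescence; material: human M5 receptor in CHO-K1 cells; schedule: Post-acetylcholine fluorescence recording 140 s; benchmarks: low control EC20 acetylcholine (0%), high control EC100 acetylcholine (100%); read-out: Max/basal fluorescence ratio as % of EC20–EC100 ACh window; compound: single dose, 3 µM nominal final test concentration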
M4 PAM = CHRM4 positive allosteric modulation; actives 0.4% (n = 360,000); CHO-K1 hM4/Gqi5, Fluo-8 calcium fluorescence, ACh EC20; 0% = ACh EC20, 100% = maximal ACh; P08173; activation, % at 3 µM;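 active = activation above its plate's cutoff, the mean activation of sample wells plus 3 SD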
Target sequence (P08173 whole entry, looked up): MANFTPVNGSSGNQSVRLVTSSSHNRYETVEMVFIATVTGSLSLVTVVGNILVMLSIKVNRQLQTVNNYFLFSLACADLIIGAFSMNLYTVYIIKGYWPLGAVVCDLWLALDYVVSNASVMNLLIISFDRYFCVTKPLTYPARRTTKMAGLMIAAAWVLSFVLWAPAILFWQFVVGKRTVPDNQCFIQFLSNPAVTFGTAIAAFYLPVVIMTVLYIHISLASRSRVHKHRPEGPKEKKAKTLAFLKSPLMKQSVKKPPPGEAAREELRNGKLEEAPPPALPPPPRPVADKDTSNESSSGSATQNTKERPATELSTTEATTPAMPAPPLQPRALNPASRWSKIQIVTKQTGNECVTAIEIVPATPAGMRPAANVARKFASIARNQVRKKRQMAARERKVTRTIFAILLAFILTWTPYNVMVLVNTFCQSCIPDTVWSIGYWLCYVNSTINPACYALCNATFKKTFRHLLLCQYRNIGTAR
CHRM4 agonist = agonists of human muscarinic M4 receptor (CHRM4). activation, % at 3 µM. AID 624127. P08173. CHO-K1 hM4/Gqi5, Fluo-8 calcium fluorescence; vehicle 0%, full acetylcholine response 100%. actives 0.14% (n = 360,000);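 active = activation above the run mean over all test wells plus 3 SD, cut at about 32% in these data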;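 note: peak over basal fluorescence ratio per well then scaled between controls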
CHRM5 agonist = agonists of human muscarinic M5 receptor (CHRM5) | actives 0.19% (n = 360,000) | activation, % at 3 µM | CHO-K1 hM5 cells, Fluo-8 calcium fluorescence; 0% DMSO wells, 100% maximal acetylcholine response | P08912 | AID 624037;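 active = activation above the run's mean over test compounds plus 3 SD, cut at about 23% in these data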;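 note: signal is peak over basal fluorescence ratio across the kinetic read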
M5 antag = CHRM5 antagonism in calcium assay; AID 624040; actives 0.59% (n = 360,000); CHO-hM5 cells, Fluo-8 calcium fluorescence, ACh EC80; P08912; inhibition, % at 3 µM;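 active = inhibition above a per-plate cutoff, the mean of that plate's test compounds plus 3 SD, cut at about 27% in these data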
CHRM4 antagonist = CHRM4 antagonism in calcium assay; P08173; CHO-hM4 cells, ACh EC80, Fluo-8 calcium fluorescence; inhibition, % at 3 µM; actives 0.73% (n = 360,000); AID 624125;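 active = inhibition above its plate's cutoff, the mean inhibition of sample wells plus 3 SD, cut at about 27% in these data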
A number is an active result; - = inactive; ! = a repeat was not active. Compounds with a hit are over-represented: about 1.8% of the library has one in this group of screens.

SMILES	CHRM5 PAM	M4 PAM	CHRM4 agonist	CHRM5 agonist	M5 antag	CHRM4 antagonist
Cc1oc2c(CN3CCCC3)c(O)ccc2c(=O)c1-c1ccccc1	-	-	-	-	-	-
Cc1cccc(C)c1N1CCN(C(c2cc3ccccc3o2)c2nnnn2C(C)(C)C)CC1 (stereo not given)	-	-	-	-	-	26
CCC(C(=O)NC1CCCC1)N(C(=O)c1snc(C(N)=O)c1N)c1ccc(C)cc1C (stereo not given)	-	-	-	-	-	-
COc1cc(C(=O)NNC(=O)COc2ccc(Br)cc2)ccc1OCC(=O)N1CCOCC1	-	-	-	-	-	-
O/C(=C\c1nc2ccccc2[nH]1)c1cccs1	-	-	-	-	-	-
Cc1ccccc1-n1nc2c(c1NC(=O)CC(C)C)CS(=O)C2 (stereo not given)	-	-	-	-	-	-
c1ccc2c(c1)CCCc1cc(NCCN3CCOCC3)nnc1-2	-	-	-	-	-	34
O=C(NCC1CC1)c1cc2c(c(-c3cccc(-c4ccccc4F)c3)n1)[C@@H](CCO)N(C(=O)CC1CC1)C2	-	-	-	-	-	-
C=CCSc1nc(-c2ccc(OC)cc2)c(C#N)c(=O)n1CC=C	-	-	-	-	-	-
CC(=O)Nc1ccc(S(=O)(=O)NC2=C(N3CCN(Cc4ccccc4)CC3)C(=O)c3ccccc3C2=O)cc1	-	-	-	-	-	31!
CCCCOC(=O)CSc1nc(N)c(C#N)c(-c2ccc(OC)cc2)c1C#N	23.1	-	-	-	-	-
CCCCCCn1cc(CN2CC(N(C)CCC)CS2(=O)=O)nn1 (stereo not given)	-	-	-	-	-	-
O=C(/C(=C\c1ccccc1)c1nc2ccccc2[nH]1)c1ccc(Cl)cc1	-	-	-	-	-	-
Cc1ccn2cc(C(=O)N3CCN(c4cnn(-c5ccccc5)c(=O)c4Cl)CC3)nc2c1	-	-	-	-	-	-
COc1ccc(-c2c[n+]3c(n2-c2ccccc2)SCC3)cc1	-	-	-	-	-	-
O=C(Nc1ccc(Cl)c(Cl)c1)Nc1ccc(Br)cc1F	-	-	-	-	31	-
Nc1ccc2c3c(cccc13)-c1ccccc1-2	-	-	-	204.7	63.1	30.6
COC(=O)C1=C(C(=O)OC)[C@@H]2Nc3ccccc3[C@@]23C[C@@H](C(=O)OC)N(C(=O)c2cccs2)C3=N1	-	25	-	-	-	-
CC(C)N(C(=O)CSc1nc2c([nH]1)c(=O)n(C)c(=O)n2C)c1ccccc1	-	17	-	-	-	-
S=C(NCc1ccc(Cl)cc1)Nc1ccncc1	-	-	-	-	41	-
OCCN1CCN(CC/C=C2/c3ccccc3Sc3ccc(Cl)cc32)CC1	-	-	-	-	-	-
C#CCOCCOCCOCCNc1nc(N2CCN(C(=O)CCCCCCCCCCNC(=O)[C@@H](CCC(=O)O)n3cc(CCCCCN)nn3)CC2)nc(N2CCN(C(=O)CCCCCCCCCCNC(=O)[C@H](CO)n3cc(CCCCCN)nn3)CC2)n1	-	-	-	-	-	-
CCC(=O)N1CCc2cc(Br)cc(S(=O)(=O)CCC(=O)NCC3CCCO3)c21 (stereo not given)	19	-	-	-	-	-
CN(C)CCCN1c2ccccc2Sc2ccc(Cl)cc21	-	-	-	-	98.2	73.2
COc1ccc(NC(=O)C2(C)CCN2CCc2ccccc2)cc1OC (stereo not given)	-	-	-	-	-	-
SMILES	CHRM5 PAM	M4 PAM	CHRM4 agonist	CHRM5 agonist	M5 antag	CHRM4 antagonist
O=C(NN1C(=O)/C(=C/c2ccc(O)cc2)SC1=S)c1cccc(O)c1	-	-	-	25	-	-
O=[N+]([O-])c1cccc(/C=N/Nc2nnc(-c3ccccc3)c(-c3ccccc3)n2)c1	-	34	-	-	-	-
COc1ccc(C)cc1S(=O)(=O)N1CCN(C(=O)c2ncoc2-c2ccc(C)cc2)CC1	-	-	-	-	-	-
O=C(CNS(=O)(=O)c1cccc(Br)c1)NCCCc1ccccc1	-	-	-	-	-	-
Cc1ccc(N(CC(=O)NCCc2ccccc2)C(=O)c2csnn2)cc1	-	-	-	-	-	-
CSc1nnc(N(CCC#N)CCC#N)s1	39.8	-	-	-	-	-
Cc1nccn1C(c1ccccc1)c1ccccc1	-	-	-	-	-	-
Brc1cccc(OCCCCN2CCCCC2)c1	-	-	-	-	-	53
CCN(CC(=O)Nc1ccc(NC(C)=O)cc1)C(=O)CN1C(=O)NC(C)(c2ccc3ccccc3c2)C1=O (stereo not given)	-	27	-	-	-	-
CCc1ccc(C(=O)NNC(=O)C2CSC3(C)CCC(=O)N23)cc1 (stereo not given)	-	-	-	-	-	-
Cc1ccccc1NC(=O)C(C)OC(=O)C1CCCO1 (stereo not given)	-	-	-	-	-	-
COc1ccc(OC)c2nc(-c3ccc4c(c3)OCO4)ccc12	-	-	-	-	-	-
OCCCNc1ncnc2c1ncn2[C@H]1CN(Cc2ccc(-c3ccccc3)cc2)C[C@@H](CO)O1	-	-	-	-	-	-
N#Cc1ccc(NC(=O)Nc2ccc(Oc3ccc(NC(=O)Nc4ccc(C#N)cc4)cc3)cc2)cc1	-	-	-	-	-	-
CN1CCC(Oc2ccccc2Sc2ccc(C(F)(F)F)cc2)CC1	-	-	-	-	-	-
O=C(CC(NC(=O)OCc1ccccc1)C(=O)O)OCc1ccccc1 (stereo not given)	-	-	-	-	-	-
O=C(CCN1C(=O)[C@H]2CC=CC[C@H]2C1=O)NCc1nc(-c2ccc(Cl)cc2)no1	-	-	-	-	-	-
Cc1cc2c(cc1C)N(C(=O)CSc1nncn1C)C(C)(C)c1ssc(=S)c1-2	-	-	-	-	34	-
CC1CCN(C(=O)COC(=O)c2cccc(S(=O)(=O)N3CCOCC3)c2)CC1	-	-	-	-	-	-
CC(C)NC(=O)Cc1ccc(Br)cc1	-	-	-	-	-	-
Cc1cc(C(=O)CSc2nc3ccccc3c(=O)[nH]2)c(C)n1CC1CCCO1 (stereo not given)	-	-	-	-	36	27
COC(=O)c1[nH]c2ccc(C)cc2c1NC(=O)CCN1CCN(Cc2ccc3c(c2)OCO3)CC1	-	-	-	-	33	-
C=CCc1c(C)nc(SCc2ccccc2)[nH]c1=O	-	-	-	-	-	-
O=S1(=O)N=C(c2ccccc2)c2ccccc21	-	-	-	-	-	-
O=C(Nc1cccc(S(=O)(=O)NC2=NCCC2)c1)c1ccc(=O)[nH]c1	-	-	-	-	-	-
